ChEMBL document CHEMBL3352171, “Synthesis and biological evaluation of andrographolide analogues as anti-cancer agents” (Eur J Med Chem, 2014)
Calls of active or inactive are those of the source. The rule behind the calls is not given here.

Columns and labels:
[1] = test system: HEK293; assay: Reduction in Bcl-xL expression in p53 deficient HEK293 cells at LC50 level after 48 hrs by Western blot method; type: functional, cell-based; conditions: Homo sapiens
[2] = Induction of DNA adduct formation (unknown origin) using guanosine in presence of glacial acetic acid at 75 degC incubated for 12 hrs by TLC method
In short: (§1)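 Model reaction of compound with guanosine in glacial acetic acid at 75 °C, heated up to 12 h; adduct sought by TLC and LCMS.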

[3] = test system: HEK293; assay: Induction of cell cycle arrest in HEK293 cells assessed as accumulation at G2/M phase at 5 uM after 48 hrs by propidium iodide staining based flow cytometry (reference value: 2.63 +/- 0.7%); type: functional, Homo sapiens
[4] = Induction of DNA adduct formation (unknown origin) using guanosine in presence of glacial acetic acid at 75 degC incubated for 12 hrs by LC-MS method; in short: as §1
[5] = Cytotoxicity against human MCF10A cells after 48 hrs by MTT assay; type: cell-based; conditions: mcf-10a
In short: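 Cells seeded at 10,000 per well and exposed to increasing compound concentrations for 48 h. After a PBS wash, MTT (2.5 mg/mL) was added for 6 h at 37 °C, then detergent (10% NP-40, 4 mM HCl), and absorbance was read at 570 nm. LC50 is the concentration causing 50% cell death. Values are means of three independent experiments.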

[6] = test system: HEK293; assay: Reduction in NFkappaB expression in HEK293 cells at LC50 level after 48 hrs by Western blot method; type: functional, cell-based; conditions: Homo sapiens
[7] = test system: HEK293; assay: Induction of cell cycle arrest in HEK293 cells assessed as accumulation at S phase at 15 uM after 48 hrs by propidium iodide staining based flow cytometry (reference value: 19.9 +/- 0.5%); type: functional, Homo sapiens
[8] = test system: HEK293; assay: Induction of cell cycle arrest in HEK293 cells assessed as accumulation at G1 phase at 5 uM after 48 hrs by propidium iodide staining based flow cytometry (reference value: 53.21 +/- 0.8%); type: functional, Homo sapiens
[9] = species on record: Bos taurus; assay: Induction of conformational changes in calf thymus DNA assessed as B-DNA conformation changes at 100 uM after 2 hrs by CD spectroscopy
[10] = test system: HEK293; assay: Induction of cell cycle arrest in HEK293 cells assessed as accumulation at S phase at 10 uM after 48 hrs by propidium iodide staining based flow cytometry (reference value: 19.9 +/- 0.5%); type: functional, Homo sapiens
[11] = Retention time of the compound by HPLC method; type: physicochemical
[12] = test system: HEK293; assay: Induction of apoptosis in HEK293 cells at 10 uM after 48 hrs by propidium iodide staining based flow cytometry (reference value: 24.26 +/- 0.8%); type: functional, Homo sapiens

With `C=C1CC[C@@H]2[C@](C)(CO)[C@H](O)CC[C@@]2(C)[C@@H]1C/C=C1/C(=O)OC[C@H]1OC(=O)CI` as the compound, how does the Activity [1] read?
The Activity was “inactive”.

What about the Activity [2] of the same compound?
The Activity was “inactive”.

And the Activity [3]?
Its Activity is 2.14%.

And the Activity [4]?
Its Activity is “inactive”.

What about the LC50 [5] of the same compound?
The LC50 was over 40 µM.

And the Activity [6]?
The Activity was “Active”.

And the Activity [7]?
The Activity was 5.67%.

What about the Activity [8] of the same compound?
Its Activity is 24.77%.

And the Activity [9]?
Its Activity is “inactive”.

And the Activity [10]?
Its Activity is 7.57%.

What about the Retention_time [11] of the same compound?
The Retention_time was 26.9 min.

And the Activity [12]?
Its Activity is 74.03%.
